For 14 molecules, MBC and MIC results are on record in ChEMBL document CHEMBL1139927, “A new class of nifuroxazide analogues: synthesis of 5-nitrothiophene derivatives with antimicrobial activity against multidrug-resistant Staphylococcus aureus” (2007).

Common to all, as to assay type: functional
Assay [1] deals with Staphylococcus aureus. The assay is described as follows: Antimicrobial activity against multidrug-resistant Staphylococcus aureus 3SP/R33 […] after 24 hrs. As to conditions: 3SP/R33, 24 h. An outline of the steps: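 MBC: 10 µL was taken from each tube that stayed clear in the broth dilution MIC test. Each aliquot was spread over the whole surface of a Müller–Hinton agar plate, and plates were incubated at 35 °C for 24 h to read bactericidal concentration.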

Assay [2] has as its system Staphylococcus aureus. The assay is described as follows: Antimicrobial activity against multidrug-resistant Staphylococcus aureus 3SP/R33 after 18 hrs by serial dilution test. The settings on record: 3SP/R33, 18 h. An outline of the steps:
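Broth twofold macro-dilution in Tryptic Soy Broth. Inoculum came from fresh cultures grown on plate count agar for 18 h at 35 °C and was adjusted to McFarland no. 1. Compound stocks were made in DMSO (2–5% in assay), with ethanol as co-solvent, and diluted in TSB. Tubes were incubated at 35 °C for 18 h. MIC = lowest concentration giving no visible growth; run in quadruplicate.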

Assay [3] concerns Staphylococcus aureus. The assay is described as follows: Antimicrobial activity against Staphylococcus aureus ATCC 25923 after 18 hrs by serial dilution test. As to conditions: ATCC 25923, 18 h. An outline of the steps: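 Twofold broth macro-dilution in Tryptic Soy Broth. Inoculum taken from fresh 18 h, 35 °C cultures on plate count agar and adjusted to McFarland no. 1. Compounds prepared as DMSO stocks and diluted in TSB, with ethanol as co-solvent and 2–5% DMSO in the assay. Tubes incubated at 35 °C for 18 h and read visually. MIC is the lowest concentration giving complete growth inhibition; run in quadruplicate.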

SMILES strings stand for the structures. Values after ≈ are worked out from the molar mass of the structure shown.

In the case of `CCCCNc1ccc(C(=O)N/N=C/c2ccc([N+](=O)[O-])s2)cc1`, the MBC in the assay with Staphylococcus aureus [1] is > 49.8 µg/mL. Besides, the minimal inhibitory concentration (MIC) was 6.22 µg/mL (≈ 18 µM) against Staphylococcus aureus [2] and ≤ 22.4 µM in the assay on Staphylococcus aureus [3].
On the same counts, the results for `O=C(N/N=C/c1ccc([N+](=O)[O-])s1)c1ccccc1` are ≥ 125 µg/mL, 3.9 µg/mL (≈ 14.2 µM) and ≤ 16.7 µM.
On to `O=C(N/N=C/c1ccc([N+](=O)[O-])s1)c1ccc(Cl)cc1`, for which, in the assay with Staphylococcus aureus [1], the MBC turned out to be 2.18 µg/mL (≈ 7.04 µM). Moreover, the MIC against Staphylococcus aureus [2] was 1.09 µg/mL (≈ 3.52 µM); against Staphylococcus aureus [3] it was ≤ 5.52 µM.
On the same counts, the results for `CCCCc1ccc(C(=O)N/N=C/c2ccc([N+](=O)[O-])s2)cc1` are > 50.8 µg/mL, 12.7 µg/mL (≈ 38.3 µM) and ≤ 40.7 µM.
Take `CCc1ccc(C(=O)N/N=C/c2ccc([N+](=O)[O-])s2)cc1`: the MBC against Staphylococcus aureus [1] was > 92.8 µg/mL. Also, the MIC against Staphylococcus aureus [2] is 5.8 µg/mL (≈ 19.1 µM); with Staphylococcus aureus [3], ≤ 22.2 µM.
The molecule `O=C(N/N=C/c1ccc([N+](=O)[O-])s1)c1ccc(Br)cc1` came in with an MBC against Staphylococcus aureus [1] of 0.63 µg/mL (≈ 1.78 µM). For the same molecule, the MIC against Staphylococcus aureus [2] was 0.63 µg/mL (≈ 1.78 µM); against Staphylococcus aureus [3], ≤ 2.12 µM.
Consider `CCCOc1ccc(C(=O)N/N=C/c2ccc([N+](=O)[O-])s2)cc1`, for which the MIC against Staphylococcus aureus [3] was ≤ 24.3 µM.
As to `CC(=O)c1ccc(C(=O)N/N=C/c2ccc([N+](=O)[O-])s2)cc1`, the MBC in the assay on Staphylococcus aureus [1] came to 0.22 µg/mL (≈ 0.693 µM). The MIC with Staphylococcus aureus [2] was 0.11 µg/mL (≈ 0.347 µM); in the assay on Staphylococcus aureus [3] it was ≤ 0.44 µM.
`O=C(N/N=C/c1ccc([N+](=O)[O-])s1)c1ccc(Cl)c(Cl)c1` showed an MBC against Staphylococcus aureus [1] of 0.63 µg/mL (≈ 1.83 µM). Moreover, the MIC with Staphylococcus aureus [2] is 0.63 µg/mL (≈ 1.83 µM); against Staphylococcus aureus [3], ≤ 2.21 µM.
As to `O=C(N/N=C/c1ccc([N+](=O)[O-])s1)c1ccc(I)cc1`, the MBC in the assay with Staphylococcus aureus [1] was > 88.8 µg/mL. The MIC with Staphylococcus aureus [2] was 5.55 µg/mL (≈ 13.8 µM); with Staphylococcus aureus [3], ≤ 14 µM.
For `CC(C)c1ccc(C(=O)N/N=C/c2ccc([N+](=O)[O-])s2)cc1`, the MBC against Staphylococcus aureus [1] was > 40.2 µg/mL. Besides, the MIC in the assay on Staphylococcus aureus [2] is 5.02 µg/mL (≈ 15.8 µM); in the assay on Staphylococcus aureus [3], ≤ 28.6 µM.
Turning to `C=Cc1ccc(C(=O)N/N=C/c2ccc([N+](=O)[O-])s2)cc1`, the MBC with Staphylococcus aureus [1] is > 54 µg/mL. Also, the MIC with Staphylococcus aureus [2] was 3.38 µg/mL (≈ 11.2 µM); in the assay on Staphylococcus aureus [3], ≤ 15.7 µM.
On to `CCCc1ccc(C(=O)N/N=C/c2ccc([N+](=O)[O-])s2)cc1`, for which the MBC against Staphylococcus aureus [1] is > 29 µg/mL. For the same molecule, the MIC in the assay with Staphylococcus aureus [2] is 7.25 µg/mL (≈ 22.8 µM); in the assay with Staphylococcus aureus [3], ≤ 36.5 µM.
As for `CCCCOc1ccc(C(=O)N/N=C/c2ccc([N+](=O)[O-])s2)cc1`, the MBC in the assay on Staphylococcus aureus [1] is > 41.2 µg/mL. For the same molecule, the MIC against Staphylococcus aureus [2] was 10.3 µg/mL (≈ 29.7 µM); against Staphylococcus aureus [3], ≤ 35.4 µM.

What is called MBC is the smallest concentration meeting the test's criterion for killing. A lower MBC goes with greater bactericidal potency. As usually defined, the MIC is the smallest concentration in the dilution series that meets the test's criterion for growth inhibition. High values mean weaker potency, low ones greater potency.
